Test results published in ChEMBL document CHEMBL1687824, “Overexpression of patA and patB, which encode ABC transporters, is associated with fluoroquinolone resistance in clinical isolates of Streptococcus pneumoniae” (2011).
Values after ≈ are worked out from the molar mass of the structure shown.

Legend:
Type in all cases: functional
Streptococcus pneumoniae [1] = experiment: Antibacterial activity against Streptococcus pneumoniae M302 overexpressing patA, patB and inactivated patA with single mutation by standardized agar doubling dilution method in presence of 50 uM sodium orthovanadate efflux pump inhibitor
Summary of the method: (§1)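 MICs determined by BSAC standardized agar doubling dilution. Strains were grown in brain heart infusion broth for 24 h at 37°C in 5% CO2. Inhibitor arms had reserpine at 20 μg/ml or sodium orthovanadate at 50 μM in the agar. Mutants were made by transforming magellan2 insertion amplimers into clinical isolates and selecting on spectinomycin 100 mg/liter, with a no-DNA spontaneous-mutation control.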

Streptococcus pneumoniae [2] = experiment: Antibacterial activity against Streptococcus pneumoniae M318 overexpressing patA, patB and inactivated patA with single mutation by standardized agar doubling dilution method in presence of 20 ug/ml reserpine efflux pump inhibitor
Summary of the method: (§2)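 MICs were determined by BSAC agar doubling dilution in the presence of reserpine at 20 μg/ml. Strains were grown in BHI broth for 24 h at 37°C in 5% CO2, with R6 as control. Synergy was defined as an MIC drop of ≥2 dilutions with the inhibitor.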

Streptococcus pneumoniae [3] = experiment: Antibacterial activity against Streptococcus pneumoniae M315 overexpressing patA, patB and inactivated patA with single mutation by standardized agar doubling dilution method in presence of 20 ug/ml reserpine efflux pump inhibitor; summary of the method: as §1
Streptococcus pneumoniae [4] = experiment: Antibacterial activity against Streptococcus pneumoniae M303 overexpressing patA, patB and inactivated patA with single mutation by standardized agar doubling dilution method in presence of 50 uM sodium orthovanadate efflux pump inhibitor; summary of the method: as §1
Streptococcus pneumoniae [5] = experiment: Antibacterial activity against Streptococcus pneumoniae M45B overexpressing patA, patB and inactivated patB with single mutation by standardized agar doubling dilution method in presence of 50 uM sodium orthovanadate efflux pump inhibitor
Summary of the method: (§3)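 MICs were determined by BSAC agar doubling dilution in the presence of sodium orthovanadate at 50 μM. Cultures were grown in BHI broth for 24 h at 37°C in 5% CO2, with R6 as control. Synergy was defined as an MIC reduction of ≥2 dilutions with the inhibitor present.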

Streptococcus pneumoniae [6] = experiment: Antibacterial activity against Streptococcus pneumoniae M309 overexpressing patA, patB and inactivated patB with single mutation by standardized agar doubling dilution method; summary of the method: as §1
Streptococcus pneumoniae [7] = experiment: Antibacterial activity against Streptococcus pneumoniae M308 overexpressing patA, patB and inactivated patB with single mutation by standardized agar doubling dilution method in presence of 50 uM sodium orthovanadate efflux pump inhibitor; summary of the method: as §1
Streptococcus pneumoniae [8] = experiment: Antibacterial activity against Streptococcus pneumoniae M87B overexpressing patA, patB and inactivated patB with single mutation by standardized agar doubling dilution method
Summary of the method: (§4)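 MICs were determined by agar doubling dilution following BSAC guidelines, with no efflux inhibitor. Strains were grown in brain heart infusion broth for 24 h at 37°C in 5% CO2. Species identity was confirmed by Gram stain, optochin sensitivity and capsule test. Control strain R6 was tested alongside.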

Streptococcus pneumoniae [9] = experiment: Antibacterial activity against Streptococcus pneumoniae M45A overexpressing patA, patB and inactivated patA with single mutation by standardized agar doubling dilution method; summary of the method: as §4
Streptococcus pneumoniae [10] = experiment: Antibacterial activity against wild type Streptococcus pneumoniae R6 by standardized agar doubling dilution method in presence of 50 uM sodium orthovanadate efflux pump inhibitor
Summary of the method: (§5)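 MIC by agar doubling dilution following BSAC guidelines. Strains grown in brain heart infusion broth 24 h at 37°C in 5% CO2. Where an efflux pump inhibitor applies, MIC redetermined with reserpine at 20 μg/ml or sodium orthovanadate at 50 μM. Synergy taken as a fall in MIC of ≥2 dilutions with inhibitor present. Dye resistance defined relative to R6 (both dyes ≥2 dilutions higher).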

Streptococcus pneumoniae [11] = experiment: Antibacterial activity against Streptococcus pneumoniae M45A overexpressing patA, patB and inactivated patA with single mutation by standardized agar doubling dilution method in presence of 50 uM sodium orthovanadate efflux pump inhibitor; summary of the method: as §3
Streptococcus pneumoniae [12] = experiment: Antibacterial activity against Streptococcus pneumoniae M310 overexpressing patA, patB and inactivated patB with single mutation by standardized agar doubling dilution method in presence of 20 ug/ml reserpine efflux pump inhibitor; summary of the method: as §1
Streptococcus pneumoniae [13] = experiment: Antibacterial activity against fluoroquinolone, dye-susceptible Streptococcus pneumoniae M295 S overexpressing patA, patB by standardized agar doubling dilution method; summary of the method: as §5
Streptococcus pneumoniae [14] = experiment: Antibacterial activity against fluoroquinolone, dye-susceptible Streptococcus pneumoniae by standardized agar doubling dilution method; summary of the method: as §5
Streptococcus pneumoniae [15] = experiment: Antibacterial activity against Streptococcus pneumoniae M46B overexpressing patA, patB and inactivated patB with single mutation by standardized agar doubling dilution method in presence of 20 ug/ml reserpine efflux pump inhibitor; summary of the method: as §2
Streptococcus pneumoniae [16] = experiment: Antibacterial activity against Streptococcus pneumoniae M317 overexpressing patA, patB and inactivated patB with single mutation by standardized agar doubling dilution method in presence of 20 ug/ml reserpine efflux pump inhibitor; summary of the method: as §2
Streptococcus pneumoniae [17] = experiment: Antibacterial activity against Streptococcus pneumoniae M315 overexpressing patA, patB and inactivated patA with single mutation by standardized agar doubling dilution method; summary of the method: as §1
Streptococcus pneumoniae [18] = experiment: Antibacterial activity against fluoroquinolone, dye-resistant Streptococcus pneumoniae by standardized agar doubling dilution method; summary of the method: as §5
Streptococcus pneumoniae [19] = experiment: Antibacterial activity against Streptococcus pneumoniae M301 overexpressing patA, patB and inactivated patA with single mutation by standardized agar doubling dilution method; summary of the method: as §1
Streptococcus pneumoniae [20] = experiment: Antibacterial activity against fluoroquinolone-resistant Streptococcus pneumoniae M98 FQ-R overexpressing patA, patB by standardized agar doubling dilution method in presence of 20 ug/ml reserpine efflux pump inhibitor
Summary of the method: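 MIC by agar doubling dilution per BSAC guidelines; strains pregrown in brain heart infusion broth 24 h, 37°C, 5% CO2. MICs measured alone and with efflux pump inhibitors reserpine (20 μg/ml) or sodium orthovanadate (50 μM); synergy defined as ≥2-dilution MIC reduction in presence of inhibitor.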

Streptococcus pneumoniae [21] = experiment: Antibacterial activity against Streptococcus pneumoniae M316 overexpressing patA, patB and inactivated patA with single mutation by standardized agar doubling dilution method in presence of 20 ug/ml reserpine efflux pump inhibitor; summary of the method: as §2
Streptococcus pneumoniae [22] = experiment: Antibacterial activity against fluoroquinolone, dye-resistant Streptococcus pneumoniae M74 overexpressing patA, patB by standardized agar doubling dilution method in presence of 50 uM sodium orthovanadate efflux pump inhibitor; summary of the method: as §5
Streptococcus pneumoniae [23] = experiment: Antibacterial activity against Streptococcus pneumoniae M301 overexpressing patA, patB and inactivated patA with single mutation by standardized agar doubling dilution method in presence of 50 uM sodium orthovanadate efflux pump inhibitor; summary of the method: as §1
Streptococcus pneumoniae [24] = experiment: Antibacterial activity against Streptococcus pneumoniae M310 overexpressing patA, patB and inactivated patB with single mutation by standardized agar doubling dilution method in presence of 50 uM sodium orthovanadate efflux pump inhibitor; summary of the method: as §1
Streptococcus pneumoniae [25] = experiment: Antibacterial activity against fluoroquinolone-resistant Streptococcus pneumoniae by standardized agar doubling dilution method; summary of the method: as §5
Streptococcus pneumoniae [26] = experiment: Antibacterial activity against Streptococcus pneumoniae M86B overexpressing patA, patB and inactivated patB with single mutation by standardized agar doubling dilution method; summary of the method: as §4
Streptococcus pneumoniae [27] = experiment: Antibacterial activity against Streptococcus pneumoniae M308 overexpressing patA, patB and inactivated patB with single mutation by standardized agar doubling dilution method in presence of 20 ug/ml reserpine efflux pump inhibitor; summary of the method: as §1
Streptococcus pneumoniae [28] = experiment: Antibacterial activity against fluoroquinolone, dye-resistant Streptococcus pneumoniae M45 overexpressing patA, patB by standardized agar doubling dilution method; summary of the method: as §5
Streptococcus pneumoniae [29] = experiment: Antibacterial activity against fluoroquinolone, dye-resistant Streptococcus pneumoniae M297 overexpressing patA, patB by standardized agar doubling dilution method; summary of the method: as §5
Streptococcus pneumoniae [30] = experiment: Antibacterial activity against Streptococcus pneumoniae M46B overexpressing patA, patB and inactivated patB with single mutation by standardized agar doubling dilution method; summary of the method: as §4

SMILES: CC[n+]1c(-c2ccccc2)c2cc(N)ccc2c2ccc(N)cc21.[Br-] [HOMIDIUM BROMIDE]
- MIC (Streptococcus pneumoniae [1]): 0.5 µg/mL
- MIC (Streptococcus pneumoniae [2]): 0.5 µg/mL
- MIC (Streptococcus pneumoniae [3]): 0.12 µg/mL
- MIC (Streptococcus pneumoniae [4]): 1 µg/mL
- MIC (Streptococcus pneumoniae [5]): 0.5 µg/mL
- MIC (Streptococcus pneumoniae [6]): 16 µg/mL
- MIC (Streptococcus pneumoniae [7]): 0.5 µg/mL
- MIC (Streptococcus pneumoniae [8]): 0.5 µg/mL
- MIC (Streptococcus pneumoniae [9]): 0.5 µg/mL
- MIC (Streptococcus pneumoniae [10]): 0.1 µg/mL
- MIC (Streptococcus pneumoniae [11]): 0.5 µg/mL
- MIC (Streptococcus pneumoniae [12]): 0.5 µg/mL
- MIC (Streptococcus pneumoniae [13]): 2 µg/mL
- MIC90 (Streptococcus pneumoniae [14]): 2 µg/mL
- MIC (Streptococcus pneumoniae [15]): 0.5 µg/mL
- MIC (Streptococcus pneumoniae [16]): 0.5 µg/mL
- MIC (Streptococcus pneumoniae [17]): 0.25 µg/mL
- MIC90 (Streptococcus pneumoniae [18]): 8 µg/mL
- MIC (Streptococcus pneumoniae [19]): 0.5 µg/mL
- MIC (Streptococcus pneumoniae [20]): 0.12 µg/mL
- MIC (Streptococcus pneumoniae [21]): 0.5 µg/mL
- MIC (Streptococcus pneumoniae [22]): 1 µg/mL
- MIC (Streptococcus pneumoniae [23]): 0.25 µg/mL
- MIC (Streptococcus pneumoniae [24]): 8 µg/mL
- MIC90 (Streptococcus pneumoniae [25]): 2 µg/mL
- MIC (Streptococcus pneumoniae [26]): 0.5 µg/mL
- MIC (Streptococcus pneumoniae [27]): 0.25 µg/mL
- MIC (Streptococcus pneumoniae [28]): 4 µg/mL
- MIC (Streptococcus pneumoniae [29]): 8 µg/mL
- MIC (Streptococcus pneumoniae [30]): 0.5 µg/mL

SMILES: O=C(O)c1cn(C2CC2)c2cc(N3CCNCC3)c(F)cc2c1=O [CIPROFLOXACIN]
- MIC (Streptococcus pneumoniae [1]): 4 µg/mL
- MIC (Streptococcus pneumoniae [2]): 16 µg/mL
- MIC (Streptococcus pneumoniae [3]): 1 µg/mL
- MIC (Streptococcus pneumoniae [4]): 0.12 µg/mL
- MIC (Streptococcus pneumoniae [5]): 1 µg/mL
- MIC (Streptococcus pneumoniae [6]): 4 µg/mL (≈ 12.1 µM)
- MIC (Streptococcus pneumoniae [7]): 0.12 µg/mL
- MIC (Streptococcus pneumoniae [8]): 8 µg/mL (≈ 24.1 µM)
- MIC (Streptococcus pneumoniae [9]): 1 µg/mL (≈ 3.02 µM)
- MIC (Streptococcus pneumoniae [10]): 0.1 µg/mL
- MIC (Streptococcus pneumoniae [11]): 1 µg/mL
- MIC (Streptococcus pneumoniae [12]): 1 µg/mL
- MIC (Streptococcus pneumoniae [13]): 1 µg/mL (≈ 3.02 µM)
- MIC (Streptococcus pneumoniae [14]): 0.25 µg/mL (≈ 0.754 µM)
- MIC90 (Streptococcus pneumoniae [14]): 0.25 µg/mL (≈ 0.754 µM)
- MIC (Streptococcus pneumoniae [15]): 0.12 µg/mL
- MIC (Streptococcus pneumoniae [16]): 8 µg/mL
- MIC (Streptococcus pneumoniae [17]): 2 µg/mL (≈ 6.04 µM)
- MIC90 (Streptococcus pneumoniae [18]): 16 µg/mL (≈ 48.3 µM)
- MIC (Streptococcus pneumoniae [19]): 8 µg/mL (≈ 24.1 µM)
- MIC (Streptococcus pneumoniae [20]): 2 µg/mL
- MIC (Streptococcus pneumoniae [21]): 8 µg/mL
- MIC (Streptococcus pneumoniae [22]): 64 µg/mL
- MIC (Streptococcus pneumoniae [23]): 8 µg/mL
- MIC (Streptococcus pneumoniae [24]): 2 µg/mL
- MIC90 (Streptococcus pneumoniae [25]): 8 µg/mL (≈ 24.1 µM)
- MIC (Streptococcus pneumoniae [26]): 1 µg/mL (≈ 3.02 µM)
- MIC (Streptococcus pneumoniae [27]): 1 µg/mL
- MIC (Streptococcus pneumoniae [28]): 4 µg/mL (≈ 12.1 µM)
- MIC (Streptococcus pneumoniae [29]): 8 µg/mL (≈ 24.1 µM)
- MIC (Streptococcus pneumoniae [30]): 0.12 µg/mL (≈ 0.362 µM)
